# Experiments:
# Staphylococcus aureus = test: Antimicrobial activity against Staphylococcus aureus assessed as inhibition at 20 ug/6 mm disk after 1 to 2 days by agar diffusion assay; assay type: functional
# Procedure, shortened: (§1)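 Standard agar diffusion: 6-mm paper disks loaded with 20 µg of compound were placed on inoculated plates. Inhibition-zone diameter (mm) was read after 1 and 2 days of growth.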
# SF-268 = test: Growth inhibition of human SF268 cells after 48 hrs; assay type: functional; details: SF-268, 48 h
# Procedure, shortened: (§2)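 NCI-60 human tumour cell line panel screen run at the US National Cancer Institute under its standard cytotoxicity protocol. It covers leukaemia, NSCLC, colon, CNS, melanoma, ovarian, renal, prostate and breast lines. An initial single-dose test was followed by five-dose testing with 48 h compound exposure.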
# K562 = test: Growth inhibition of human K562 cells after 48 hrs; assay type: functional; details: K562, 48 h; procedure, shortened: as §2
# A549 = test: Growth inhibition of human A549/ATCC cells after 48 hrs; assay type: functional; details: A549, 48 h; procedure, shortened: as §2
# [1] = Growth inhibition of human UACC62 cells after 48 hrs; assay type: functional; details: UACC-62, 48 h
# Procedure, shortened: (§3)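 Run by the NCI 58-cell-line screen under its standard cytotoxicity protocol. Compounds were first tested at a single dose, then at five doses. Cells were exposed to compound for 48 h.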
# HT-29 = test: Growth inhibition of human HT-29 cells after 48 hrs; assay type: functional; details: HT-29, 48 h; procedure, shortened: as §2
# [2] = Growth inhibition of human LOXIMVI cells after 48 hrs; assay type: functional; details: LOX IMVI; procedure, shortened: as §2
# HL-60(TB) = test: Growth inhibition of human HL-60(TB) cells after 48 hrs; assay type: functional; details: HL-60, 48 h; procedure, shortened: as §2
# Aspergillus niger = test: Antimicrobial activity against Aspergillus niger assessed as inhibition at 20 ug/6 mm disk after 1 to 2 days by agar diffusion assay; assay type: functional; procedure, shortened: as §1
# A-431 = test: Cytotoxicity against human A431 cells assessed as cell viability after 24 hrs incubation by MTT assay; assay type: functional, cell-based; details: A-431, 24 h
# Procedure, shortened: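 Cell lines came from DSMZ; primary human fibroblasts served as non-cancer controls. Cells were grown in medium with 10% FCS, seeded at 50,000 cells/ml, and grown 2 days at 37 °C, 10% CO2. Serial dilutions were then added for 24 h. MTT (final 0.5 mg/ml) was added for 2 h. Formazan was pelleted, PBS-washed, dissolved in isopropanol/0.4% HCl and read at 590 nm. Two parallel experiments were run. IC50 was taken as the concentration giving 50% of untreated-control absorbance.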
# SK-MEL-2 = test: Growth inhibition of human SK-MEL-2 cells after 48 hrs; assay type: functional; details: SK-MEL-2, 48 h; procedure, shortened: as §2
# [3] = Growth inhibition of human HCT116 cells after 48 hrs; assay type: functional; details: HCT-116, 48 h; procedure, shortened: as §2
# [4] = Growth inhibition of human OVCAR8 cells after 48 hrs; assay type: functional; details: OVCAR-8, 48 h; procedure, shortened: as §2
# [5] = Growth inhibition of human RPMI8226 cells after 48 hrs; assay type: functional; details: RPMI-8226, 48 h; procedure, shortened: as §2
# SK-MEL-5 = test: Growth inhibition of human SK-MEL-5 cells after 48 hrs; assay type: functional; details: SK-MEL-5, 48 h; procedure, shortened: as §3
# SNB-19 = test: Growth inhibition of human SNB19 cells after 48 hrs; assay type: functional; details: SNB-19, 48 h; procedure, shortened: as §3
# A498 = test: Growth inhibition of human A498 cells after 48 hrs; assay type: functional; details: A498, 48 h; procedure, shortened: as §2
# Saccharomyces cerevisiae = test: Antimicrobial activity against Saccharomyces cerevisiae assessed as inhibition at 20 ug/6 mm disk after 1 to 2 days by agar diffusion assay; assay type: functional; procedure, shortened: as §1
# [6] = Growth inhibition of human UACC257 cells after 48 hrs; assay type: functional; details: UACC-257, 48 h; procedure, shortened: as §3
# [7] = Lipophilicity, log K of the compound by HPLC analysis
# [8] = Growth inhibition of human UO31 cells after 48 hrs; assay type: functional; details: UO-31, 48 h; procedure, shortened: as §3
# SK-OV-3 = test: Growth inhibition of human SKOV3 cells after 48 hrs; assay type: functional; details: SK-OV-3, 48 h; procedure, shortened: as §3
# [9] = Growth inhibition of human MOLT4 cells after 48 hrs; assay type: functional; details: MOLT-4, 48 h; procedure, shortened: as §2
# NCI-H23 = test: Growth inhibition of human NCI-H23 cells after 48 hrs; assay type: functional; details: NCI-H23, 48 h; procedure, shortened: as §2
# [10] = Growth inhibition of human BT549 cells after 48 hrs; assay type: functional; details: BT-549, 48 h; procedure, shortened: as §2
# MDA-MB-435 = test: Growth inhibition of human MDA-MB-435 cells after 48 hrs; assay type: functional; details: MDA-MB-435, 48 h; procedure, shortened: as §2
# NCI-H522 = test: Growth inhibition of human NCI-H522 cells after 48 hrs; assay type: functional; details: NCI-H522, 48 h; procedure, shortened: as §2
# T47D = test: Growth inhibition of human T47D cells after 48 hrs; assay type: functional; procedure, shortened: as §3
# Micrococcus luteus = test: Antimicrobial activity against Micrococcus luteus assessed as inhibition at 20 ug/6 mm disk after 1 to 2 days by agar diffusion assay; assay type: functional; procedure, shortened: as §1
# [11] = Growth inhibition of human OVCAR4 cells after 48 hrs; assay type: functional; details: OVCAR-4, 48 h; procedure, shortened: as §2
# SNB-75 = test: Growth inhibition of human SNB75 cells after 48 hrs; assay type: functional; details: SNB-75, 48 h; procedure, shortened: as §3
# [12] = Growth inhibition of human HOP92 cells after 48 hrs; assay type: functional; details: HOP-92, 48 h; procedure, shortened: as §2
# [13] = read-out: pLC50 (the source's name) (converted)
smiles,measurement,setting,value
COc1ccc(N(CC(=O)NCCC[Te]c2ccccc2)C(=O)CNC(=O)OC(C)(C)C)cc1,diameter of the inhibition zone (DIZ),Staphylococcus aureus,10 mm
same,GI50,SF-268,2.69 µM
same,CC50,SF-268; [13],100 µM
same,TGI,SF-268; read-out: pTGI (converted),7.59 µM
same,GI50,K562,5.5 µM
same,CC50,K562; [13],> 100 µM
same,TGI,K562; read-out: pTGI (converted),> 100 µM
same,GI50,A549,0.525 µM
same,CC50,A549; [13],6.76 µM
same,TGI,A549; read-out: pTGI (converted),2.19 µM
same,GI50,[1],1.66 µM
same,CC50,[1]; [13],8.71 µM
same,TGI,[1]; read-out: pTGI (converted),3.8 µM
same,GI50,HT-29,3.8 µM
same,CC50,HT-29; [13],> 100 µM
same,TGI,HT-29; read-out: pTGI (converted),13.8 µM
same,GI50,[2],2.34 µM
same,LC50,[2],34.7 µM
same,TGI,[2]; read-out: pTGI (converted),5.75 µM
same,GI50,HL-60(TB),2.09 µM
same,CC50,HL-60(TB); [13],> 100 µM
same,TGI,HL-60(TB); read-out: pTGI (converted),5.62 µM
same,diameter of the inhibition zone (DIZ),Aspergillus niger,0 mm
same,IC50,A-431,5 µM
same,GI50,SK-MEL-2,3.02 µM
same,CC50,SK-MEL-2; [13],> 100 µM
same,TGI,SK-MEL-2; read-out: pTGI (converted),6.76 µM
same,GI50,[3],2.09 µM
same,CC50,[3]; [13],49 µM
same,TGI,[3]; read-out: pTGI (converted),6.46 µM
same,GI50,[4],2.4 µM
same,LC50,[4],> 100 µM
same,TGI,[4]; read-out: pTGI (converted),6.92 µM
same,GI50,[5],2.4 µM
same,CC50,[5]; [13],> 100 µM
same,TGI,[5]; read-out: pTGI (converted),7.24 µM
same,Retention_time,,1.548 min
same,GI50,SK-MEL-5,3.16 µM
same,CC50,SK-MEL-5; [13],34.7 µM
same,TGI,SK-MEL-5; read-out: pTGI (converted),9.12 µM
same,GI50,SNB-19,8.71 µM
same,CC50,SNB-19; [13],> 100 µM
same,TGI,SNB-19; read-out: pTGI (converted),9.55 µM
same,GI50,A498,2.29 µM
same,LC50,A498,33.9 µM
same,TGI,A498; read-out: pTGI (converted),5.37 µM
same,diameter of the inhibition zone (DIZ),Saccharomyces cerevisiae,0 mm
same,GI50,[6],8.51 µM
same,CC50,[6]; [13],61.7 µM
same,TGI,[6]; read-out: pTGI (converted),24 µM
same,log K,[7],0.05
same,GI50,[8],2.4 µM
same,LC50,[8],> 100 µM
same,TGI,[8]; read-out: pTGI (converted),9.12 µM
same,GI50,SK-OV-3,2.34 µM
same,CC50,SK-OV-3; [13],10 µM
same,TGI,SK-OV-3; read-out: pTGI (converted),4.79 µM
same,GI50,[9],3.09 µM
same,CC50,[9]; [13],> 100 µM
same,TGI,[9]; read-out: pTGI (converted),10 µM
same,GI50,NCI-H23,2.51 µM
same,CC50,NCI-H23; [13],> 100 µM
same,TGI,NCI-H23; read-out: pTGI (converted),6.61 µM
same,GI50,[10],1.7 µM
same,LC50 (concentration killing 50% of cells),[10],> 100 µM
same,TGI,[10]; read-out: pTGI (converted),4.9 µM
same,GI50,MDA-MB-435,3.31 µM
same,CC50,MDA-MB-435; [13],51.3 µM
same,TGI,MDA-MB-435; read-out: pTGI (converted),13.5 µM
same,GI50,NCI-H522,2.57 µM
same,CC50,NCI-H522; [13],56.2 µM
same,TGI,NCI-H522; read-out: pTGI (converted),10.5 µM
same,GI50,T47D,11.2 µM
same,LC50,T47D,> 100 µM
same,TGI,T47D; read-out: pTGI (converted),40.7 µM
same,diameter of the inhibition zone (DIZ),Micrococcus luteus,7 mm
same,GI50,[11],22.4 µM
same,LC50,[11],> 100 µM
same,TGI,[11]; read-out: pTGI (converted),> 100 µM
same,GI50,SNB-75,6.61 µM
same,CC50,SNB-75; [13],36.3 µM
same,TGI,SNB-75; read-out: pTGI (converted),7.41 µM
same,GI50,[12],2.95 µM
same,CC50,[12]; [13],66.1 µM
same,TGI,[12]; read-out: pTGI (converted),4.9 µM

# Reference: ChEMBL document CHEMBL3351600, “Sulfur, selenium and tellurium pseudopeptides: synthesis and biological evaluation” (Bioorg Med Chem, 2014)
